Source: ChEMBL document CHEMBL4017460, “A Tobramycin Vector Enhances Synergy and Efficacy of Efflux Pump Inhibitors against Multidrug-Resistant Gram-Negative Bacteria” (J Med Chem, 2017)
Values after ≈ are worked out from the molar mass of the structure shown. Active and inactive are the calls of the source. The rule behind the calls is not given here.

Assays:
[1] = test system: Pseudomonas aeruginosa PAO1; test: Inhibition of RND efflux pump in Pseudomonas aeruginosa PAO1 assessed as potentiation of minocycline-induced antibacterial activity by measuring minocycline MIC at 8 ug/ml after 18 to 24 hrs by microbroth dilution assay (reference value: 8 ug/ml)
Procedure, shortened: (§1)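 Absolute minocycline MIC taken from checkerboard broth dilution with a fixed 8 μg/mL adjuvant. Inoculum was a 0.5 McFarland saline suspension diluted 1:50 in MHB, incubated 37 °C for 18 h. MIC is the lowest concentration with no growth.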

[2] = test system: Pseudomonas aeruginosa PAO1; test: Inhibition of RND efflux pump in Pseudomonas aeruginosa PAO1 assessed as potentiation of minocycline-induced antibacterial activity at 8 ug/ml after 18 to 24 hrs by checker board assay
Procedure, shortened: (§2)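 Checkerboard in MHB: antibiotic 2-fold diluted along one axis, test agent 2-fold diluted along the other. Overnight culture standardized to 0.5 McFarland in saline, diluted 1:50 in MHB, added to wells, incubated 37 °C for 18 h. MIC is the lowest concentration with no growth. FIC = MIC in combination / MIC alone; FIC index = sum of both FICs.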

Pseudomonas aeruginosa [3] = test: Antibacterial activity against Pseudomonas aeruginosa PAO1 after 18 to 24 hrs by microbroth dilution assay; format: functional; procedure, shortened: as §2
Pseudomonas aeruginosa [4] = test: Antibacterial activity against Pseudomonas aeruginosa PAO1 assessed as ratio of MIC after 25 serial passages at sub-MIC to MIC after 1 passage by microbroth dilution assay; format: functional
Pseudomonas aeruginosa [5] = test: Antibacterial activity against XDR Pseudomonas aeruginosa isolate P262-101856 infected in Galleria mellonella assessed as protection against bacterial infection by measuring larval death at 75 mg/kg up to 24 hrs relative to control; format: functional
Procedure, shortened: (§3)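 G. mellonella larvae infected with 1.0 × 10^5/mL CFU of XDR P. aeruginosa 101856. A single-dose injection of agent, alone or with minocycline, given 2 h post-infection. Survival scored up to 24 h. 15 larvae per experiment from different batches, two experiments per dosage (n = 30). Significance 0 vs 24 h at P ≤ 0.05.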

Pseudomonas aeruginosa [6] = test: Induction of membrane destabilization in Pseudomonas aeruginosa PAO1 assessed as increase in tetracycline uptake at 5 ug/ml measured at 1 min interval for 30 mins by fluorescence assay; format: functional
Pseudomonas aeruginosa [7] = test: (§4) Inhibition of RND efflux pump in XDR Pseudomonas aeruginosa isolate P262-101856 infected in Galleria mellonella assessed as potentiation of minocycline-induced antibacterial activity by measuring larval death rate at 75 mg/kg co-treated with 75 mg/kg minocycline measured after 24 hrs relative to control; format: organism-based; design: scale not given: the % may be the effect or the level left; procedure, shortened: as §3
Enterobacter cloacae [8] = test: Inhibition of RND efflux pump in Enterobacter cloacae isolate 117029 assessed as potentiation of minocycline-induced antibacterial activity at 8 ug/ml after 18 to 24 hrs by microbroth dilution assay; procedure, shortened: as §2
Klebsiella pneumoniae [9] = test: Inhibition of RND efflux pump in Klebsiella pneumoniae isolate 116381 assessed as potentiation of minocycline-induced antibacterial activity by measuring minocycline MIC at 8 ug/ml after 18 to 24 hrs by microbroth dilution assay (reference value: 128 ug/ml); procedure, shortened: as §1
Klebsiella pneumoniae [10] = test: Antibacterial activity against Klebsiella pneumoniae isolate 116381 after 18 to 24 hrs by microbroth dilution assay; format: functional; procedure, shortened: as §2
Enterobacter cloacae [11] = test: Antibacterial activity against Enterobacter cloacae isolate 117029 after 18 to 24 hrs by microbroth dilution assay; format: functional; procedure, shortened: as §2
Enterobacter cloacae [12] = test: Inhibition of RND efflux pump in Enterobacter cloacae isolate 117029 assessed as potentiation of minocycline-induced antibacterial activity by measuring minocycline MIC at 8 ug/ml after 18 to 24 hrs by microbroth dilution assay (reference value: 128 to 256 ug/ml); procedure, shortened: as §1
[13] = test system: Pseudomonas aeruginosa PAO1; test: Inhibition of RND efflux pump in Pseudomonas aeruginosa PAO1 assessed as increase in tetracycline uptake up to 5.7 ug/ml measured at 1 min interval for 30 mins by fluorescence assay
Klebsiella pneumoniae [14] = test: Inhibition of RND efflux pump in Klebsiella pneumoniae isolate 116381 assessed as potentiation of minocycline-induced antibacterial activity at 8 ug/ml after 18 to 24 hrs by microbroth dilution assay; procedure, shortened: as §2
Pseudomonas aeruginosa [15] = test: as §4, with “survival” for “death”; format: organism-based; procedure, shortened: as §3
[16] = test system: Pseudomonas aeruginosa PAO1; test: Inhibition of RND efflux pump in Pseudomonas aeruginosa PAO1 assessed as increase in tetracycline uptake up to 8.2 ug/ml measured at 1 min interval for 30 mins by fluorescence assay
Procedure, shortened: (§5)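 Tetracycline uptake assay in P. aeruginosa PAO1: enhancement of tetracycline fluorescence as it enters cells, monitored with compound present at several concentrations.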

[17] = test system: Pseudomonas aeruginosa PAO1; test: Inhibition of RND efflux pump in Pseudomonas aeruginosa PAO1 assessed as increase in tetracycline uptake at 13.6 ug/ml measured at 1 min interval for 30 mins by fluorescence assay; procedure, shortened: as §5
[18] = test system: Pseudomonas aeruginosa PAO1; test: Inhibition of RND efflux pump in Pseudomonas aeruginosa PAO1 assessed as potentiation of minocycline-induced antibacterial activity by measuring ratio of minocycline MIC after 25 serial passages to minocycline MIC at sub-MIC after 18 to 24 hrs by microbroth dilution assay
[19] = Toxicity in Galleria mellonella assessed as death at 100 mg/kg after 24 hrs relative to control; format: organism-based; settings: in vivo, read-out: Activity
[20] = test system: Pseudomonas aeruginosa PAO1; test: Inhibition of RND efflux pump in Pseudomonas aeruginosa PAO1 assessed as potentiation of minocycline-induced antibacterial activity by measuring fold reduction in minocycline MIC at 8 ug/ml after 18 to 24 hrs by microbroth dilution assay relative to minocycline alone; procedure, shortened: as §1
Pseudomonas aeruginosa [21] = test: Induction of outer membrane permeabilization in Pseudomonas aeruginosa PAO1 assessed as increase in tetracycline uptake at 29 ug/ml measured at 1 min interval for 30 mins by fluorescence assay; format: functional; procedure, shortened: as §5
Pseudomonas aeruginosa [22] = test: Induction of cytoplasmic membrane depolarization in Pseudomonas aeruginosa PAO1 at 16 ug/ml by DiSC3(5) dye based fluorescence assay; format: functional
Procedure, shortened: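 Cytoplasmic membrane depolarization in P. aeruginosa PAO1, monitored by DiSC3(5) fluorescence across a range of compound concentrations. Colistin served as positive control.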

## Cl.Cl.Cl.Cl.Cl.Cl.Cl.NC[C@H]1O[C@H](O[C@H]2[C@H](OCCN3CCN(Cc4cccc5ccccc45)CC3)[C@@H](O[C@H]3O[C@H](CO)[C@@H](O)[C@H](N)[C@H]3O)[C@H](N)C[C@@H]2N)[C@H](N)C[C@@H]1O
[1]
  MIC: 4 µg/mL
[2]
  fractional inhibitory concentration index (FICI): 0.53
Pseudomonas aeruginosa [3]
  MIC: 128 µg/mL

## CN(C)c1ccc(O)c2c1C[C@H]1C[C@H]3[C@H](N(C)C)C(O)=C(C(N)=O)C(=O)[C@@]3(O)C(O)=C1C2=O [MINOCYCLINE]
Pseudomonas aeruginosa [4]
  Ratio: 16
Pseudomonas aeruginosa [5]
  Activity: 100%

## Cetrimonium bromide
[2]
  fractional inhibitory concentration index (FICI): 0.75

## N#CC(C#N)=NNc1cccc(Cl)c1
Pseudomonas aeruginosa [6]
  Activity: Active

## c1ccc2c(CN3CCNCC3)cccc2c1
Pseudomonas aeruginosa [7]
  Activity: 100%
Enterobacter cloacae [8]
  fractional inhibitory concentration index (FICI): > 0.5
Klebsiella pneumoniae [9]
  MIC: 128 µg/mL
Klebsiella pneumoniae [10]
  MIC: > 512 µg/mL
Enterobacter cloacae [11]
  MIC: > 512 µg/mL
Enterobacter cloacae [12]
  MIC: 128 µg/mL
[13]
  inhibition: inactive
Klebsiella pneumoniae [14]
  fractional inhibitory concentration index (FICI): 0.25 to 0.38
[1]
  MIC: 8 µg/mL
[2]
  fractional inhibitory concentration index (FICI): 1.02
Pseudomonas aeruginosa [15]
  Survival: 0%
Pseudomonas aeruginosa [3]
  MIC: 512 µg/mL (≈ 2260 µM)
Pseudomonas aeruginosa [5]
  Activity: 100%

## Cl.Cl.Cl.Cl.Cl.Cl.Cl.NC[C@H]1O[C@H](O[C@H]2[C@H](OCCCCCCN3CCN(Cc4cccc5ccccc45)CC3)[C@@H](O[C@H]3O[C@H](CO)[C@@H](O)[C@H](N)[C@H]3O)[C@H](N)C[C@@H]2N)[C@H](N)C[C@@H]1O
[1]
  MIC: 4 µg/mL
[2]
  fractional inhibitory concentration index (FICI): 0.25 to 0.5
Pseudomonas aeruginosa [3]
  MIC: > 512 µg/mL

## Cl.Cl.Cl.Cl.Cl.Cl.Cl.NC[C@H]1O[C@H](O[C@H]2[C@H](OCCCCCCCCN3CCN(Cc4cccc5ccccc45)CC3)[C@@H](O[C@H]3O[C@H](CO)[C@@H](O)[C@H](N)[C@H]3O)[C@H](N)C[C@@H]2N)[C@H](N)C[C@@H]1O
[1]
  MIC: 2 µg/mL
[2]
  fractional inhibitory concentration index (FICI): 0.125 to 0.25
Pseudomonas aeruginosa [3]
  MIC: > 512 µg/mL

## Fc1ccc([C@@H]2CCNC[C@H]2COc2ccc3c(c2)OCO3)cc1 [PAROXETINE]
Pseudomonas aeruginosa [7]
  Activity: 100%
Enterobacter cloacae [8]
  fractional inhibitory concentration index (FICI): 0.5
Klebsiella pneumoniae [9]
  MIC: 128 µg/mL
Klebsiella pneumoniae [10]
  MIC: 128 µg/mL (≈ 389 µM)
Enterobacter cloacae [11]
  MIC: 64 µg/mL (≈ 194 µM)
Enterobacter cloacae [12]
  MIC: 64 µg/mL
Klebsiella pneumoniae [14]
  fractional inhibitory concentration index (FICI): 0.63
[16]
  inhibition: inactive
[1]
  MIC: 8 µg/mL
[2]
  fractional inhibitory concentration index (FICI): 1.02
Pseudomonas aeruginosa [3]
  MIC: 512 µg/mL (≈ 1550 µM)

## NC[C@@H]1CN[C@@H](C(=O)N[C@H](CCc2ccccc2)C(=O)Nc2ccc3ccccc3c2)C1
Enterobacter cloacae [8]
  fractional inhibitory concentration index (FICI): 0.13
Klebsiella pneumoniae [9]
  MIC: 4 µg/mL
Klebsiella pneumoniae [10]
  MIC: 256 µg/mL (≈ 595 µM)
[17]
  inhibition: Active
[18]
  Ratio: 4
Enterobacter cloacae [11]
  MIC: 64 µg/mL (≈ 149 µM)
Enterobacter cloacae [12]
  MIC: 8 µg/mL
[19]
  mortality at 24 h: 80%
Klebsiella pneumoniae [14]
  fractional inhibitory concentration index (FICI): 0.06
[1]
  MIC: 1 µg/mL
[2]
  fractional inhibitory concentration index (FICI): 0.13
Pseudomonas aeruginosa [3]
  MIC: 256 µg/mL (≈ 595 µM)
[20]
  fold change (FC): 8

## NC[C@H]1O[C@H](O[C@H]2[C@H](O)[C@@H](O[C@H]3O[C@H](CO)[C@@H](O)[C@H](N)[C@H]3O)[C@H](N)C[C@@H]2N)[C@H](N)C[C@@H]1O [TOBRAMYCIN]
[2]
  fractional inhibitory concentration index (FICI): 1.06
Pseudomonas aeruginosa [3]
  MIC: 0.25 µg/mL (≈ 0.535 µM)
Pseudomonas aeruginosa [4]
  Ratio: 256

## COLISTIN
Pseudomonas aeruginosa [21]
  Activity: Active
Pseudomonas aeruginosa [22]
  Activity: Active
[2]
  fractional inhibitory concentration index (FICI): 0.5
Pseudomonas aeruginosa [4]
  Ratio: > 1024

## NC[C@H]1O[C@H](O[C@H]2[C@H](OCCCCCCCCCCN3CCN(Cc4cccc5ccccc45)CC3)[C@@H](O[C@H]3O[C@H](CO)[C@@H](O)[C@H](N)[C@H]3O)[C@H](N)C[C@@H]2N)[C@H](N)C[C@@H]1O.O=C(O)C(F)(F)F.O=C(O)C(F)(F)F.O=C(O)C(F)(F)F.O=C(O)C(F)(F)F.O=C(O)C(F)(F)F.O=C(O)C(F)(F)F.O=C(O)C(F)(F)F
[1]
  MIC: 1 µg/mL
[2]
  fractional inhibitory concentration index (FICI): 0.125 to 0.14
Pseudomonas aeruginosa [3]
  MIC: > 512 µg/mL

## Cl.Cl.Cl.Cl.Cl.Cl.Cl.NC[C@H]1O[C@H](O[C@H]2[C@H](OCCCCN3CCN(Cc4cccc5ccccc45)CC3)[C@@H](O[C@H]3O[C@H](CO)[C@@H](O)[C@H](N)[C@H]3O)[C@H](N)C[C@@H]2N)[C@H](N)C[C@@H]1O
[1]
  MIC: 4 µg/mL
[2]
  fractional inhibitory concentration index (FICI): 0.25 to 0.5
Pseudomonas aeruginosa [3]
  MIC: 512 µg/mL
